Assay outcomes (PubChem BioAssay)
Rows were chosen to be rich in hits. Some 1.5% of all compounds tested hit in one or more screens of this group.
T cell modulator: modulators of CD8 T cell-vesicle binding, primary screen, mouse 2C CD8+ T cells, flow cytometry; 2C CD8+ T cell-vesicle binding; hits give low values; response (vesicle binding), % at 7 µM; 0.068% of 330,000 active;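 active means response, share of CD8 T cells binding vesicles, and their 90th percentile fluorescence all below set limits, cut at about 80% in these data, passing the limit was not always enough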;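 further: values below 100% mean blocked vesicle binding to the CD8+ T cells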
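Test system: purified 2C TCR transgenic mouse naive CD8+ T cells. Probe or stimulus: QL9-peptide-loaded Drosophila micro-vesicles bearing Ld, ICAM-1 and B7-1. Incubation: binding step 1.5 h, 37 °C, antibody labelling 20 min, ice. Measured by: flow cytometry of vesicle-bound cells.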
DSG3 Ab inh: inhibitors of pemphigus antibody binding to DSG3, primary screen, biochemical, bead-based, flow cytometry, scFv-GFP; Desmoglein-3 (Homo sapiens), P32926; DSG3-coupled beads, scFv-anti-DSG3-GFP binding; hits give low values; binding (percent of control), % at 10 µM; 0.48% of 310,000 active;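 active means binding more than 3 SD below its plate's average and above zero; inconclusive means below that plate limit but binding exactly zero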;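 further: hits lower antibody fragment binding to DSG3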
LANA-H2A inh: blockers of LANA interaction with H2A/H2B – biochemical, FP readout, HTS, primary screen | inhibition, % (no concentration beside the values) | Protein LANA1 (Human herpesvirus 8 type P (isolate GK18)), Q9QR71 | cell-free LANA-H2A/H2B peptide, fluorescence polarization | 0.6% of 320,000 active; in the data active means inhibition mostly above about 10%, no sharp cut-off; inactive means mostly below about 6.7%
Target sequence (Q9QR71 whole entry, looked up): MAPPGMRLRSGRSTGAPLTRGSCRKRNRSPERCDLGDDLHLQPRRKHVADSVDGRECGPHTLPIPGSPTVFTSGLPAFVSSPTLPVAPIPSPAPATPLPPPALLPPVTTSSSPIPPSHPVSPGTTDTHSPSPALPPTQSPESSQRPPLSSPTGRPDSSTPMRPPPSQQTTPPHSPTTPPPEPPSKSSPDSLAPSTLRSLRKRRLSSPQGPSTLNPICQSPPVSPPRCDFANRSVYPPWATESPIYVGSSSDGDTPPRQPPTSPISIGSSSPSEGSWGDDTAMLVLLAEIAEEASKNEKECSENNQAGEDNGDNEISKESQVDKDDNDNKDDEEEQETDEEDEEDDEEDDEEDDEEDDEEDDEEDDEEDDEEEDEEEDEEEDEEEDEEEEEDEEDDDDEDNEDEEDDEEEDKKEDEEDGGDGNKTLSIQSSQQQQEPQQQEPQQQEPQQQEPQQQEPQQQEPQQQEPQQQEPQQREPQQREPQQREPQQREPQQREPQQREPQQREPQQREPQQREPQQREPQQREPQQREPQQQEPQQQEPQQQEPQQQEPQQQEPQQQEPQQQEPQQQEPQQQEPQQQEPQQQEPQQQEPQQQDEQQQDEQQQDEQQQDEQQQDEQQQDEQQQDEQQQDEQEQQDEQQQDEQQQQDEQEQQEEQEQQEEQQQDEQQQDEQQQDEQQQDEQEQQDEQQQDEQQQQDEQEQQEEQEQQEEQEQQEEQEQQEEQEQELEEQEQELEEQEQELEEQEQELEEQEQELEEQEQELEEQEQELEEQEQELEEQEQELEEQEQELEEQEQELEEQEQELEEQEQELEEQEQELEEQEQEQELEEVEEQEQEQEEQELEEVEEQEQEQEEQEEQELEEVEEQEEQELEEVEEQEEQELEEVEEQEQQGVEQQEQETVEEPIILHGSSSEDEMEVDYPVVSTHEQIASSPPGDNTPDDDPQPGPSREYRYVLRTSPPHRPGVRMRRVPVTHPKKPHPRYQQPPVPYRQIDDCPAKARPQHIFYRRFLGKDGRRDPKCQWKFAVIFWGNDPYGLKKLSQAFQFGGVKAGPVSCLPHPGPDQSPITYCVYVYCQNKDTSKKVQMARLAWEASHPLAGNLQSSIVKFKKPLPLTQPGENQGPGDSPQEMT
HDAC3 inhib: HDAC3 deacetylase inhibitors, primary screen, biochemical, fluorescence, cell-free homogeneous | AID 2718, 2010 | Histone deacetylase 3 (Homo sapiens), O15379 | inhibition, % at 8.3 µM | recombinant HDAC3, fluorogenic peptide/trypsin coupled | 0.15% of 320,000 active; in the data active means inhibition above about 26%, passing the limit was not always enough; inconclusive means no clear call, values can overlap the other calls
Arrestin-AP2 inh: inhibitors of beta-arrestin/AP2 binding, primary screen, biochemical, GPCR trafficking, flow cytometry | AID 504490, 2011 | FITC-arrestin peptide / GST-AP2 beads; AP2 beta2 appendage carries R879A mutation | 0.31% of 340,000 active | beta-arrestin 1 C-terminal peptide binding to AP2 beta2-adaptin appendage (human) | inhibition, % at 10 µM;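 active means inhibition above a set limit, near 3 SD of compounds lacking own fluorescence, cut at about 54% in these data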
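System: GST-AP2 R879A glutathione beads. Medium: PBS with 0.05% Tween 20 and 0.1% BSA. Also added: FITC-arrestin peptide, 50 nM. Incubation: 12 min plus 1 h, RT. Measured by: high-throughput flow cytometry of beads, ex 488, em 535 nm. Evaluation: percent drop in bead-associated FITC signal.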
Of the large screens only hits and unclear results are named; the others gave an inactive call.

COC(CN(C)S(=O)(=O)c1cc2c3c(c1)CCN3C(=O)CC2)OC	none
CCc1ccccc1NC(=O)CSc1nnc(C2CC2)n1CC1CCCO1 (stereo not drawn)	LANA-H2A inh 19
COc1ccc(N/C=C2/Sc3ccccc3NC2=O)cc1	none
COc1ccc(NC(=O)c2oc3ccccc3c2NC(=O)c2ccc(OC)c(OC)c2)c(OC)c1	DSG3 Ab inh 7.3 (no result: T cell modulator, LANA-H2A inh, HDAC3 inhib)
O=C(CCC(=O)N1CCOc2ccccc21)Nc1ccccc1Cl	none
O=C(CSc1nnc(C2CC2)n1-c1ccccc1)N1CCNC1=O	LANA-H2A inh 47.2
CCOc1ccc(NC(=O)c2ccc(NC(=O)CSc3nc4ccccc4c(=O)[nH]3)cc2)cc1	DSG3 Ab inh 80.7
Clc1ccc(-c2nnc3sc(-c4ccc(Br)o4)nn23)cc1	LANA-H2A inh 46
O=C(CC1C[C@H](C(=O)N2CCCCC2)[C@@]2(CCc3ccccc3)c3[nH]c4ccccc4c3CCN2C1=O)NCCc1ccccn1 (stereo partly drawn)	none (no result: T cell modulator, LANA-H2A inh, HDAC3 inhib)
O=C(NCc1ccccc1Cl)c1ccc(CS(=O)Cc2ccc(Cl)cc2)o1 (stereo not drawn)	none
COc1cccc(Cn2cc(C)cc(NC(=O)NCc3ccccc3)c2=O)c1	LANA-H2A inh 23
CSc1nc2ccc(NC(=O)c3ccco3)cc2s1	none
COc1cc(NC(=O)c2ccccc2)c(OC)cc1Cl	none
Cc1ccc([N+](=O)[O-])cc1-c1ccc(/C=C(\C#N)c2[nH]nc(N)c2C#N)o1	DSG3 Ab inh 86.4
Cn1cccc1C(=O)OCC(=O)Nc1sccc1C#N	none
COc1ccc(NC(=O)C2CC(=O)N(Cc3ccco3)C2)cc1Cl (stereo not drawn)	none (no result: DSG3 Ab inh)
CC(=O)Nc1ccc(NC(=O)CSc2n[nH]c(-c3cccs3)n2)cc1	none
CCOc1ccc(S(=O)(=O)N2CCN(C(=O)c3ccccc3Cc3ccccc3)CC2)cc1	DSG3 Ab inh 80
COc1ccc(-c2nn(CCC(=O)O)cc2/C=N/NC(N)=S)cc1	LANA-H2A inh 19 (no result: HDAC3 inhib)
O=C(O)c1cc(-c2ccc3c(c2)OCO3)nc2ccc(Br)cc12	DSG3 Ab inh 33
C[C@@H](NC(=O)c1nc[nH]c1C(=O)N[C@@H](Cc1ccccc1)C(=O)OC(C)(C)C)c1ccccc1	none (no result: Arrestin-AP2 inh)
O=C(COc1ccc(F)cc1)OCCN1CCOCC1	LANA-H2A inh 34
COc1ccc(NC(=O)C(=O)N/N=C(\C)CC(=O)Nc2ccccn2)c(OC)c1	none (no result: DSG3 Ab inh)
CCn1c(=O)c(C(=O)CN(C)CC(=O)Nc2ccccc2Br)c(N)n(Cc2ccccc2)c1=O	none (no result: T cell modulator, LANA-H2A inh, HDAC3 inhib)
CCOC(=O)C1(Cc2ccccc2)CCN(Cc2cnc(N3CCOCC3)s2)CC1	LANA-H2A inh 53
C=CCNC(=S)NNC(=O)c1ccc(OCC)cc1	none
CCCN1CCC(NC(=O)Nc2ccc(Br)cc2)CC1	LANA-H2A inh 18
CC(=O)N(C(C)=O)N1C(=O)c2cccc3c(N4CCOCC4)ccc(c23)C1=O	LANA-H2A inh 55
CCN(CC)CCNC(=O)c1ccc(NC(=O)Nc2cccc3ccccc23)cc1	none
O=C1C=CN2CCCCC2CC1 (stereo not drawn)	none
O=C(COc1ccccc1)NCC(=O)N/N=C/c1cccs1	LANA-H2A inh 55.4
COc1ccc(C2C(C(=O)c3ccc(C)o3)=C(O)C(=O)N2c2cc(C)on2)cc1OC (stereo not drawn)	none
CCOC(=O)c1ccc(Nc2ccc(-c3ccc(OC)c(OC)c3)nn2)cc1	DSG3 Ab inh 85.6
COc1ccccc1NC(=O)C(=O)N/N=C(\C)CC(=O)Nc1ccccn1	LANA-H2A inh 24
C=CC[C@@H](CC(=O)N(CCO)Cc1ccccc1)C(=O)N[C@@H](COC(=O)[C@@H](CC=C)Cc1ccc(F)cc1)Cc1ccccc1	HDAC3 inhib 35 (no result: DSG3 Ab inh)
C/C(CCC1CC(C)(C)OC1=O)=N\NC(N)=S (stereo not drawn)	none (no result: DSG3 Ab inh)
Nc1c(C(=O)Nc2ccc(F)cc2)nnn1-c1cccc(C(F)(F)F)c1	none
NC(=O)c1ccc(N=Cc2ccc([N+](=O)[O-])s2)cc1	LANA-H2A inh 16.6
CCOc1ccccc1NC(=O)N1CCC(NC(=O)C2CCCCC2)CC1	none (no result: T cell modulator, DSG3 Ab inh, LANA-H2A inh, HDAC3 inhib)
COc1ccc(NC(=O)c2ccco2)cc1NC(=O)c1ccccc1F	DSG3 Ab inh 84.5
Cc1ccccc1OCC(=O)N/N=C/c1ccccn1	LANA-H2A inh 27
CC(C)(C)OC(=O)[C@H](Cc1ccccc1)NC(=O)c1nc[nH]c1C(=O)N[C@@H](CCCCN)C(=O)OC(C)(C)C	none
O=C(c1ccncc1)N1N=C(C2CC2)CC1(O)C(F)(F)F (stereo not drawn)	none
CCO[C@H]1OC(C(=O)NCc2nc3ccccc3[nH]2)=C[C@@H](C2CCCCC2)[C@@H]1CCCO	LANA-H2A inh 18
CC(=O)Nc1cccc(C2=CC(c3ccco3)n3ncnc3N2)c1 (stereo not drawn)	LANA-H2A inh 30 (no result: DSG3 Ab inh, Arrestin-AP2 inh)
N#Cc1ccsc1NC(=O)COC(=O)c1ccc2ccccc2c1	DSG3 Ab inh 63
c1ccc2c(c1)OCC(c1nnc3n1-c1ccccc1SC3)O2 (stereo not drawn)	LANA-H2A inh 17
COc1cc(C)ccc1OCc1cc(C(=O)NC(c2ccccn2)C(F)(F)F)no1 (stereo not drawn)	DSG3 Ab inh 79 (no result: T cell modulator, LANA-H2A inh, HDAC3 inhib, Arrestin-AP2 inh)
Cc1c(Cl)cccc1NC(=O)CNC(=O)C1CCN(C(=O)Nc2ccccc2)CC1	none (no result: DSG3 Ab inh)
CCCCCCOc1ccc(/C(N)=N/O)cc1	none
CCCc1cc(=O)oc2cc(OCc3ccc(C(=O)O)cc3)ccc12	none
CCOc1ccc(-c2csc(NC(=O)CSC3=NC(=O)CN3C(C)=O)n2)c2ccccc12	none
NCC1CCC(C(=O)Oc2ccc(CCC(=O)O)cc2)CC1 (stereo not drawn)	HDAC3 inhib 81
